# Shown are actives, neighbours in structure and some others; about 2.4% of the full set was active somewhere.
# ABHD4 inh – ABHD4 (mouse) inhibition, primary FP screen; purified mABHD4, FP-Rh probe fluorescence polarization; inhibition, % at 8.92 µM; 0.54% of 370,000 active;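 active = inhibition exceeding the mean over every tested compound plus 3 SD, cut at about 30% in these data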;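 note: 0% = plate median of compound wells and 100% = S159A mutant with DMSO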
#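 Assay system: mABHD4 protein; medium: HEPES pH 7.0, NaCl, Pluronic buffer; dosing: 8.92 µM, single dose; schedule: 45 min + 60 min at 25 °C; signal: FP readout, ex 525 nm / em 598 nm; read-out: normalized percent inhibition of probe labeling; repeats: single replicate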
# HTRA1 inh – inhibitors of human serine peptidase HTRA1. 0.5% of 340,000 active. inhibition, % at 5.96 µM. recombinant HTRA1, FP-rhodamine activity-based probe, fluorescence polarization. Q92743; in the data active = inhibition above about 36%;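 note: 0% = enzyme with DMSO and 100% = wells lacking enzyme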
# PRMT1 inh – inhibitors of human PRMT1. 1.3% of 370,000 active. AID 652257. Q99873. recombinant PRMT1, activity-based probe fluorescence polarization. inhibition, % at 2.79 µM;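 active = inhibition above about 21% made by adding two undisclosed values, limit read from the data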
# Target sequence (Q99873 whole entry, looked up): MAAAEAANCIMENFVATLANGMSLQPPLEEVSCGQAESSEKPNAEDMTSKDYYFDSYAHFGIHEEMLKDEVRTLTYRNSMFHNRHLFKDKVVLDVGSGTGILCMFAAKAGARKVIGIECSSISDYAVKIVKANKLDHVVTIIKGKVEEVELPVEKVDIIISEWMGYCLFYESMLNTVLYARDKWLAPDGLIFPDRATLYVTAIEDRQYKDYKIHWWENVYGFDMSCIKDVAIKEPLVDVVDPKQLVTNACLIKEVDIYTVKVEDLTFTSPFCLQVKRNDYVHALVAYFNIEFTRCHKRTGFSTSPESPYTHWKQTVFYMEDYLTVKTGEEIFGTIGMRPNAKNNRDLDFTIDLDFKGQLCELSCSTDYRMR
# SIAE inh – human SIAE inhibition, primary screen | Q9HAT2 | inhibition, % at 9.66 µM | AID 1053197 | 0.69% of 370,000 active | SIAE FP-Rh probe binding, fluorescence polarization;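 active = inhibition above a cutoff: mean of compounds within the control limits plus 3 SD of those, cut at about 17% in these data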;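 note: 0% = plate median of compound wells and 100% = probe without SIAE protein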
# GASC-1 inh – blocks human GASC-1 demethylase activity | Q9H3R0 | GST-JMJD2C(1-420) H3K9me3 demethylation, DELFIA europium | inhibition, % at 2.35 µM | 0.069% of 330,000 active | AID 2099;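 active = more than half of a compound's replicate wells show inhibition beyond 50%, single wells judged on their own value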;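 note: signal counts dimethyl H3K9 product captured on neutravidin plate; 0% = median of DMSO wells and 100% = 0.3 times that DMSO median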
# PRMT1 confirm – PRMT1 (human) inhibition, FP confirmation. shares compounds with PRMT1 inh. recombinant His-PRMT1, activity-based probe fluorescence polarization. inhibition, % at 2.79 µM. 42% of 3,300 active. AID 687036;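 active = mean inhibition across replicates above the hit cutoff derived for the earlier primary screen, cut at about 22% in these data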
# * marks the source's active call; other numbers are inactive results; . = no result given.
SMILES,ABHD4 inh,HTRA1 inh,PRMT1 inh,SIAE inh,GASC-1 inh,PRMT1 confirm
O=C(O)c1cccc(-n2cccc2/C=C\[N+](=O)[O-])c1,14.7,1.6,36.0*,-1.4,1.6,5.1
CCn1ccc(C(=O)NC2CCCC2)n1,-5.8,2.0,-0.1,-6.2,-3.2,.
O=c1c2cc3cc(Cl)ccc3nc2ncn1N1CCCCC1,-3.8,.,-5.8,-5.8,.,.
Fc1ccc(NC2CCC23CCC(c2ccccc2)CC3)cc1C(F)(F)F (stereo not drawn),-15.7,.,0.9,4.8,.,.
COc1ccc2nc(N3C(=O)C(O)=C(C(=O)c4ccco4)C3c3ccc(C)o3)sc2c1 (stereo not drawn),23.4,2.5,34.2*,-3.0,.,13.7
Cc1cc(C)c(Cn2cnc(-c3ccc([N+](=O)[O-])cc3)c2)c(C)c1,-11.0,-31.9,45.9*,0.8,-3.2,-5.8
COc1ccccc1/C=C1\SC(=S)N(NS(=O)(=O)c2ccc(C)cc2)C1=O,1.2,-24.5,3.5,-11.3,-18.8,.
COc1cc(NC(=O)NC2CCCCN(Cc3ccc(Cl)cc3)C2=O)cc(OC)c1 (stereo not drawn),-8.9,.,0.6,-1.3,.,.
CC(C)(C)c1csc(NC(=O)Cn2cnc3ccccc3c2=O)n1,0.1,-6.0,29.4*,0.5,-10.3,-0.3
Cc1cc(-c2ccco2)n(CC(=O)NCc2ccccc2)n1,5.2,1.7,6.4,6.7,0.3,.
NC(=S)n1[nH]c(-c2ccc([N+](=O)[O-])cc2)c(N=Nc2ccccc2[N+](=O)[O-])c1=O,16.1,-0.3,-3.7,3.4,.,.
CCOC(=O)CSc1nnc(-c2cc(OC)c(OC)c(OC)c2)o1,-0.3,0.3,2.2,-7.6,-1.0,.
O=C1CC(NCc2ccc3c(c2)OCO3)C(=O)N1CCc1ccccc1 (stereo not drawn),2.3,6.6,44.2*,-1.1,-4.2,14.8
O=C(NCCc1ccccc1)C1Cc2c(-c3ccc4c(c3)OCO4)ccnc2O1 (stereo not drawn),-2.6,.,1.1,-5.9,.,.
Cc1nc(SCC(=O)c2cccc([N+](=O)[O-])c2)n[nH]1,5.2,8.2,30.1*,-1.4,5.9,6.7
Cc1cccc(N2C(=O)CC(Sc3ncn[nH]3)C2=O)c1 (stereo not drawn),3.0,-14.5,58.1*,2.7,0.2,55.4*
COc1ccc(S(=O)(=O)/N=C2/C=CC(=O)C(C)=C2C)cc1,.,-1.7,.,.,5.1,.
O=C(CC(SCCO)c1ccc(F)cc1)c1ccco1 (stereo not drawn),-0.8,6.7,33.4*,-1.0,1.9,30.4*
COc1ccc(C(=O)Oc2ccc(C(=S)N3CCOCC3)cc2)cc1,-5.6,-8.3,57.2*,-10.5,4.9,2.0
CCCn1c(SCC(=O)N2CC(=O)Nc3ccccc32)nc2ccccc21,-16.8,0.9,37.2*,0.8,-3.4,24.1*
CCn1c(C(=O)N2CCc3ccccc3C2)cc2sccc21,-4.0,-5.6,25.4*,10.8,34.8,13.5
COc1cccc2cc(-c3ccnc(=S)[nH]3)oc12,.,.,.,.,-8.1,.
Cc1oc(-c2ccc3c(c2)OCCO3)cc1C(=O)O,-6.8,3.0,42.3*,-2.0,0.5,6.1
CC(C)n1c(-c2ccccc2)nc(=S)c2c1CCCC2,12.7,.,36.0*,1.2,-7.0,2.7
CCOc1cc(C2C(C#N)=C(N)OC(C)=C2C(C)=O)cc(Br)c1O (stereo not drawn),14.1,6.3,26.0*,15.2,0.8,28.3*
COC1=C(OC)C(=O)C(CCCCCCCCCCO)=C(C)C1=O,1.5,.,3.5,6.6,.,.
COc1ccc2c3c(cccc13)C(=O)N(O)C2=O,8.8,0.4,0.8,4.8,-2.9,.
O=C(Cc1ccccc1)NC1CCCCN(Cc2ccc(Cl)cc2)C1=O (stereo not drawn),-3.8,.,-1.7,-23.0,.,.
COc1cccc(-c2nc3n(n2)CCc2ccccc2-3)c1,-2.5,-5.1,-1.8,2.6,.,.
CCOC(=O)c1sc(NC(=O)c2cccs2)cc1C,-6.2,-17.4,-0.3,1.9,7.0,.

# Bioassay records deposited in PubChem by several laboratories.
